# pIC50, pKi: −log10 of the molar value.
# Legend:
# [1] = Intrinsic clearance in human liver microsomes; format: ADME; conditions: read-out: CLH
# In short: (§1)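 Rat or human hepatic microsomes; test compound at 0.5 µM; CLint calculated from elimination ratio between 0 and 20 min; expressed as ml/min/kg.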
# [2] = Solubility of the compound at pH 6.8; format: physicochemical; conditions: buffer
# In short: (§2)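 Solubility measured in aqueous buffer at pH 1.2 and pH 6.8; reported in […].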
# [3] = Solubility of the compound in water; format: physicochemical
# [4] = target: T1, Prostaglandin E2 receptor EP1 subtype (Homo sapiens, UniProt P34995); test: Antagonist activity human EP1 receptor assessed as inhibition of PGE2-induced effect by reporter gene assay
# T1 sequence (P34995 whole entry): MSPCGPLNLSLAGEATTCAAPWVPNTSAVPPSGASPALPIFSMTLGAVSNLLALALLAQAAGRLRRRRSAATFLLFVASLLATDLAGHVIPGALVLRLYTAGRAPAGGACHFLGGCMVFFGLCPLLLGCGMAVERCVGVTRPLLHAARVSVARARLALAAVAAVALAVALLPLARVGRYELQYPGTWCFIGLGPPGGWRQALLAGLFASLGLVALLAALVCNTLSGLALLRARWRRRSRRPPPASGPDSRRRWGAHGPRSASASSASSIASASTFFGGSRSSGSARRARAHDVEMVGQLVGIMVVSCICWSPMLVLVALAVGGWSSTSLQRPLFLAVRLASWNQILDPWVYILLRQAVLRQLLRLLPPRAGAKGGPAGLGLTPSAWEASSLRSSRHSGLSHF
# In short: (§3)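 Human EP1 receptor-expressing recombinant cells stimulated with PGE2; antagonism read out by reporter-gene assay or by intracellular Ca2+ release; IC50 in nM.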
# [5] = target: T1, Prostaglandin E2 receptor EP1 subtype; test: Antagonist activity human EP1 receptor assessed as inhibition of PGE2-induced intracellular Ca2+ release by cell-based assay; format: functional; in short: as §3
# albumin = albumin (Homo sapiens, UniProt P02768); test: Binding affinity to albumin in plasma (unknown origin); format: ADME; conditions: read-out: PPB (converted)
# albumin, sequence (P02768 whole entry): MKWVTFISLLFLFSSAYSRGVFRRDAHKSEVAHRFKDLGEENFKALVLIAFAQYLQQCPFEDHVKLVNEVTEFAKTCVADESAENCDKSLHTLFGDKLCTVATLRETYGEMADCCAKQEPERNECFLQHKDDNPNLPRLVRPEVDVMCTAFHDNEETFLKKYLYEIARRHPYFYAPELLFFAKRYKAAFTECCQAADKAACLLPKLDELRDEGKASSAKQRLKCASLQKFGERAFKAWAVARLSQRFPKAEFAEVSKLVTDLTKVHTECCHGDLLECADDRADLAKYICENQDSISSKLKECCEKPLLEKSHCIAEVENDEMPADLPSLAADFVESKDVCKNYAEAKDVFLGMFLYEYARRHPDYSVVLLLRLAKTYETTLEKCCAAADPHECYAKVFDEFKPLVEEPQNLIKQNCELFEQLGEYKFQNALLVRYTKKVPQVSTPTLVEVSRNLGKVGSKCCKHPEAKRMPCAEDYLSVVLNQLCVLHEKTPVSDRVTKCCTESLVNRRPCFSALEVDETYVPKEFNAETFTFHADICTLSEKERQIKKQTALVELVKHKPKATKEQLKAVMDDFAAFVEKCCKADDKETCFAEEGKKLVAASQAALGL
# [6] = Intrinsic clearance in rat liver microsomes; format: ADME; conditions: read-out: CLH; in short: as §1
# [7] = target: T2, Prostaglandin E2 receptor EP1 subtype (Homo sapiens) (UniProt P34995); test: Antagonist activity human EP1 receptor assessed as inhibition of PGE2-induced effect at 1 uM by reporter gene assay relative to control
# T2 sequence (whole entry): T1 sequence (P34995 whole entry)
# Salmonella typhimurium = test: Genotoxicity in Salmonella typhimurium TA98 by Ames test; format: toxicity, organism-based; conditions: salmonella enterica subsp. enterica serovar typhimurium
# In short: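 Bacterial reverse mutation (Ames) test in amino acid-requiring Salmonella typhimurium TA98, detecting point mutations.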
# [8] = Apparent permeability in MDCK cells; format: ADME, cell-based, Canis lupus familiaris; conditions: dog
# In short: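 Epithelial permeability across Madin–Darby canine kidney cell monolayer, with atenolol as reference.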
# Cytochrome P450 1A2 = target: T3, Cytochrome P450 1A2 (Homo sapiens, UniProt P05177); test: Inhibition of human CYP1A2; format: ADME
# T3 sequence (P05177 whole entry): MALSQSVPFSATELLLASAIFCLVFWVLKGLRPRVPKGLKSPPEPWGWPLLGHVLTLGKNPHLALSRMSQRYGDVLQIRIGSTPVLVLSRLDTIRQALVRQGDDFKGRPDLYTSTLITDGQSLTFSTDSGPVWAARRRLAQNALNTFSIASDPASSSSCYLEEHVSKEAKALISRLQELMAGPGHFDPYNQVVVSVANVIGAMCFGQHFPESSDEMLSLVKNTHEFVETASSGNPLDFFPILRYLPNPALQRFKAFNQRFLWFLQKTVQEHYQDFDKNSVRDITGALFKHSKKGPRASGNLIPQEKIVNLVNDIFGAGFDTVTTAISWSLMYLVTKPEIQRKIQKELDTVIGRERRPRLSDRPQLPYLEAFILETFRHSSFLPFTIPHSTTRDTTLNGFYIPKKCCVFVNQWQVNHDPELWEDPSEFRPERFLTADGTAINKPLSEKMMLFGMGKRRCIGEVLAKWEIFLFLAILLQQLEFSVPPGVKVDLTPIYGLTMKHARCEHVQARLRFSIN
# [9] = target: Prostaglandin E2 receptor EP2 subtype (Homo sapiens, UniProt P43116); test: Binding affinity to human EP2 receptor
# Prostaglandin E2 receptor EP2 subtype, sequence (P43116 whole entry): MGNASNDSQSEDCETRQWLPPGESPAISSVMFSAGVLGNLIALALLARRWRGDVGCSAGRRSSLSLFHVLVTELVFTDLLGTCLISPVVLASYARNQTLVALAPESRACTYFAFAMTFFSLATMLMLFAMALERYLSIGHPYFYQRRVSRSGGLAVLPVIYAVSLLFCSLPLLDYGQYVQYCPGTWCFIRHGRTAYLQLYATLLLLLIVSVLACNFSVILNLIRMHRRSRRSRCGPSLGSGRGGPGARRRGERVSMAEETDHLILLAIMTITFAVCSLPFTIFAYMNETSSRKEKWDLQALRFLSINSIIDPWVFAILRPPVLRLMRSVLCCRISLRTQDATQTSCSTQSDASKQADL
# Cytochrome P450 2C19 = Cytochrome P450 2C19 (Homo sapiens, UniProt P33261); test: Inhibition of human CYP2C19; format: ADME
# Cytochrome P450 2C19, sequence (P33261 whole entry): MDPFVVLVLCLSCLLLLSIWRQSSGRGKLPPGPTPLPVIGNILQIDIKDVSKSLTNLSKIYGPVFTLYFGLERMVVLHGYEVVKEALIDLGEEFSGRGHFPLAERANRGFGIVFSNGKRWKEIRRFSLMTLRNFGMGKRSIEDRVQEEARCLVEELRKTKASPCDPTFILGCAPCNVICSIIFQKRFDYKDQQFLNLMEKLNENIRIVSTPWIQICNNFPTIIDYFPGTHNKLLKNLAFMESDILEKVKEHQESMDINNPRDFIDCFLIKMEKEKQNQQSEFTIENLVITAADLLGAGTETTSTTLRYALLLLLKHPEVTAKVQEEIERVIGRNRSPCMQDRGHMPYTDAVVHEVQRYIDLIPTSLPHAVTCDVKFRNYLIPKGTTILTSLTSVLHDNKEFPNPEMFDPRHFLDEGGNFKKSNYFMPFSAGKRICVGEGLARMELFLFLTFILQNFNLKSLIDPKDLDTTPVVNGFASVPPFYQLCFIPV
# Cytochrome P450 2C9 = Cytochrome P450 2C9 (Homo sapiens, UniProt P11712); test: Inhibition of human CYP2C9; format: ADME
# Cytochrome P450 2C9, sequence (P11712 whole entry): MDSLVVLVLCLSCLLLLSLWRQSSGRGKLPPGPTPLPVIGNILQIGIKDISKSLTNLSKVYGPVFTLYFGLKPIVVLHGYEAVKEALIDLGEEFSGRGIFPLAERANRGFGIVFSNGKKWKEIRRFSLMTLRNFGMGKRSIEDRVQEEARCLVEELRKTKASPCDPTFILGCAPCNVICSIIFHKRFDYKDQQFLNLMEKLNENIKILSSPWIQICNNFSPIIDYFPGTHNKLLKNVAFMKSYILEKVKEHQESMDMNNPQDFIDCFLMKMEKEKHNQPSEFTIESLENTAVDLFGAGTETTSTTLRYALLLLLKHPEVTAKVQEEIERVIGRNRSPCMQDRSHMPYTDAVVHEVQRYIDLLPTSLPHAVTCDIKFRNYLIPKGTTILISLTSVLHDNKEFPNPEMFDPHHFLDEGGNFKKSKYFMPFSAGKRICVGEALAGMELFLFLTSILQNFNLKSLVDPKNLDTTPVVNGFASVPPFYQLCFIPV
# Cytochrome P450 3A4 = Cytochrome P450 3A4 (Homo sapiens, UniProt P08684); test: Inhibition of human CYP3A4; format: ADME
# Cytochrome P450 3A4, sequence (P08684 whole entry): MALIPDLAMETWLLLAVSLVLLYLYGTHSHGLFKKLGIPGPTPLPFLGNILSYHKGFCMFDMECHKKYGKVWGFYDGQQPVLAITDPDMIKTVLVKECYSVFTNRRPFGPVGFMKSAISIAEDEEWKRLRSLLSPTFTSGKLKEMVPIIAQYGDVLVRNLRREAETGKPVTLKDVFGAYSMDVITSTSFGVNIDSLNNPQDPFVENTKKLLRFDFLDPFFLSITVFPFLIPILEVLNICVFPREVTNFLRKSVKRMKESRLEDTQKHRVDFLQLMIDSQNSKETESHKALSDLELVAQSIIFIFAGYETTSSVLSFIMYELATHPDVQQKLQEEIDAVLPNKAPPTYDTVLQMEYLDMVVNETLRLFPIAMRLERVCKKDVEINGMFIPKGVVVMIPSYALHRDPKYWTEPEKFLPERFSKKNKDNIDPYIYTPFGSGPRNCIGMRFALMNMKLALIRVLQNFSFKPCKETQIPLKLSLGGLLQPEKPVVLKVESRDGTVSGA
# Cytochrome P450 2D6 = Cytochrome P450 2D6 (Homo sapiens, UniProt P10635); test: Inhibition of human CYP2D6; format: ADME
# Cytochrome P450 2D6, sequence (P10635 whole entry): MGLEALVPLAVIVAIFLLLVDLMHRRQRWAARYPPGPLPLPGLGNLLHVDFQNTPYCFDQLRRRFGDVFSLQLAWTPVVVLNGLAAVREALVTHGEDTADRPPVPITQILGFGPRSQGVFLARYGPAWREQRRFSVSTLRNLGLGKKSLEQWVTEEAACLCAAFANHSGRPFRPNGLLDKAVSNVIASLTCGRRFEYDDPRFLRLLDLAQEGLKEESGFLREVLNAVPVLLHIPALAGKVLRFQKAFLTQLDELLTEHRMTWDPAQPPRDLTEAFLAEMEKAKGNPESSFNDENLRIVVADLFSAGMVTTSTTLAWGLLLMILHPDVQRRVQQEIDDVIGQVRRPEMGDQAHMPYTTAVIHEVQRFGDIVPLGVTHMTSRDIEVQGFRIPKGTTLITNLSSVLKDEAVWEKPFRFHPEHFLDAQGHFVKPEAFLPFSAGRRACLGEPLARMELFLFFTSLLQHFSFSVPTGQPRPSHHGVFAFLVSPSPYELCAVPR
# [10] = Solubility of the compound at pH 1.2; format: physicochemical; conditions: buffer; in short: as §2
# [11] = target: T1, Prostaglandin E2 receptor EP1 subtype; test: Binding affinity to human EP1 receptor
# [12] = Cmax in rat at 10 mg/kg, po; format: ADME, organism-based; design: dose 10 mg/kg, route oral; conditions: in vivo
# In short: (§4)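 Rats (n = 3) given single oral dose, 10 mg/kg; plasma Cmax, AUC and bioavailability derived from pharmacokinetic profile.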
# [13] = target: Prostaglandin E2 receptor EP4 subtype (Homo sapiens, UniProt P35408); test: Binding affinity to human EP4 receptor
# Prostaglandin E2 receptor EP4 subtype, sequence (P35408 whole entry): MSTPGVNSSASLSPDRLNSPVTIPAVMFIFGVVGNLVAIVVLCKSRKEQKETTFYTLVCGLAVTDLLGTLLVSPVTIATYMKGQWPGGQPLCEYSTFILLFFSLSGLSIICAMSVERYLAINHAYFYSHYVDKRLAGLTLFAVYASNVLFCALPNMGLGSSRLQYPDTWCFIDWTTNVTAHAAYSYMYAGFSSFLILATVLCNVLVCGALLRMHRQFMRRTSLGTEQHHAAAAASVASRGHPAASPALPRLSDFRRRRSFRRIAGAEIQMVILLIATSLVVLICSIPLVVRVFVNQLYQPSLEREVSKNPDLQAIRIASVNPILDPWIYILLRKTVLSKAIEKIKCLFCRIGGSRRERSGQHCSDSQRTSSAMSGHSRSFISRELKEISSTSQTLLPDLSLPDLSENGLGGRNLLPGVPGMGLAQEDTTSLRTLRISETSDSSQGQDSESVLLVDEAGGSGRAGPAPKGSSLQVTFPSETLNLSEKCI
# [14] = target: T4, Prostaglandin E2 receptor EP3 subtype (Homo sapiens, UniProt P43115); test: Binding affinity to human EP3 receptor
# T4 sequence (P43115 whole entry): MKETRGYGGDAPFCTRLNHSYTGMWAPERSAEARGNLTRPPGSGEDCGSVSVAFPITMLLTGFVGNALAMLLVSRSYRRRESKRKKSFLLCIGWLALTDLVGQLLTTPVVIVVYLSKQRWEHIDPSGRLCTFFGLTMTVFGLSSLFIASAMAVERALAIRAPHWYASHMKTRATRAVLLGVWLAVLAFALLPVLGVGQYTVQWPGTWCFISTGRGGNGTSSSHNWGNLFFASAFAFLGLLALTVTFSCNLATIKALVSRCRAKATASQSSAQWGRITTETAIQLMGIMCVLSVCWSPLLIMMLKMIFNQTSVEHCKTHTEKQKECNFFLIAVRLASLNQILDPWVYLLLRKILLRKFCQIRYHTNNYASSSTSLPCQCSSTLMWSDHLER
# Thromboxane A2 receptor = target: T5, Thromboxane A2 receptor (Homo sapiens, UniProt P21731); test: Inhibition of TP receptor (unknown origin)
# T5 sequence (P21731 whole entry): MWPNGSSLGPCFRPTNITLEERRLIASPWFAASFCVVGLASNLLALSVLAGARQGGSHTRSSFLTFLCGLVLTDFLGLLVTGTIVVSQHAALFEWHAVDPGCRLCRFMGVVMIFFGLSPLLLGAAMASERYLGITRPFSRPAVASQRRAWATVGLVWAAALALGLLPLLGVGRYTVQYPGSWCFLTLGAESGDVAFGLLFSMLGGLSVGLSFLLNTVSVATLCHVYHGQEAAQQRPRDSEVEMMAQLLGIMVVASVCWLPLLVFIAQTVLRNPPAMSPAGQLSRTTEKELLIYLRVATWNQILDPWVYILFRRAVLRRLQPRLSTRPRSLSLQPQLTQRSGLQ
# [15] = AUC (0 to infinity) in rat at 10 mg/kg, po; format: ADME, organism-based; design: time infinity, dose 10 mg/kg, route oral; conditions: plasma; in short: as §4
# [16] = Oral bioavailability in rat at 10 mg/kg; format: ADME, organism-based; conditions: in vivo; in short: as §4
structure (smiles),measurement,setting,value
O=C(O)c1csc(-n2nc3c(c2-c2ccccc2)CCc2ccccc2-3)n1,CLint scaled,[1],149 mL/min/kg
same,solubility,[2],10 µg/mL
same,solubility,[3],20 µg/mL
same,pIC50,[4],8.70
same,pIC50,[5],7.70
same,fraction unbound,albumin,0.0012
same,CLint scaled,[6],236 mL/min/kg
Cc1c(-c2ccccc2)nn(-c2ccc(C(=O)O)o2)c1-c1ccccc1,inhibition,[7],24%
O=C(O)c1csc(-n2nc(-c3ccccc3)c(Cl)c2-c2ccccc2)n1,pIC50,[4],7.22
Cc1c(-c2ccccc2)nn(-c2nc(C(=O)O)cs2)c1-c1ccccc1,Activity,Salmonella typhimurium,Non-toxic
same,CLint scaled,[1],35 mL/min/kg
same,solubility,[2],401 µg/mL
same,solubility,[3],129 µg/mL
same,Papp,[8],51.6 ×10⁻⁶ cm/s
same,pIC50,Cytochrome P450 1A2,5.10
same,pKi,[9],< 5.06
same,pIC50,Cytochrome P450 2C19,5.33
same,pIC50,Cytochrome P450 2C9,< 5.00
same,fraction unbound,albumin,0.0029
same,pIC50,Cytochrome P450 3A4,< 5.00
same,CLint scaled,[6],15 mL/min/kg
same,pIC50,Cytochrome P450 2D6,< 5.00
Cc1c(-c2ccccc2)nn(-c2nc(C(=O)O)co2)c1-c1ccccc1,inhibition,[7],33%
Cc1c(-c2ccccc2)nn(-c2nc(C(=O)O)cs2)c1-c1ccsc1,pIC50,[4],7.10
Cc1c(-c2ccccc2)nn(-c2nc(C(=O)O)cs2)c1-c1cccc(F)c1,pIC50,[4],7.30
O=C(O)c1csc(-n2nc(-c3ccccc3)c3c2-c2ccccc2CC3)n1,pIC50,[4],< 7.00
Cc1c(-c2ccccc2)nn(-c2nc(C(=O)O)cs2)c1-c1cncnc1,inhibition,[7],24%
O=C(O)c1csc(-n2nc(-c3ccccc3)c(F)c2-c2ccccc2)n1,pIC50,[4],7.52
Cc1c(-c2ccccc2)nn(-c2cncc(C(=O)O)c2)c1-c1ccccc1,inhibition,[7],26%
COc1c(-c2ccccc2)nn(-c2nc(C(=O)O)cs2)c1-c1ccccc1,inhibition,[7],18%
O=C(O)c1csc(-n2nc(-c3ccccc3)c3c2-c2ccccc2C3)n1,CLint scaled,[1],425 mL/min/kg
same,solubility,[2],57 µg/mL
same,solubility,[3],4 µg/mL
same,pIC50,[4],9.05
same,pIC50,[5],7.40
same,fraction unbound,albumin,0.0032
same,CLint scaled,[6],927 mL/min/kg
Cc1c(-c2ccccc2)nn(-c2ccc(C(=O)O)s2)c1-c1ccccc1,pIC50,[4],6.00
Cc1c(-c2ccccc2)nn(-c2nc(C(=O)O)cs2)c1-c1ccc(F)cc1,pIC50,[4],7.00
O=C(O)c1csc(-n2nc(-c3ccccc3)c3oc4ccccc4c32)n1,pIC50,[4],7.70
O=C(O)c1csc(-n2nc(-c3ccccc3)c(C(F)(F)F)c2-c2ccccc2)n1,pIC50,[4],6.82
Cc1c(-c2ccccc2)nn(-c2nc(C(=O)O)cs2)c1-c1ccc(N)cc1,inhibition,[7],10%
Cc1c(-c2ccccc2)nn(-c2nc(C(=O)O)cs2)c1-c1cnn(C)c1,inhibition,[7],8%
O=C(O)c1csc(-n2nc(-c3ccccc3)c(Br)c2-c2ccccc2)n1,pIC50,[4],7.70
Cc1c(-c2ccccc2)nn(-c2nc(/C=C/C(=O)O)cs2)c1-c1ccccc1,pIC50,[4],6.30
Cc1c(-c2ccccc2)nn(-c2cccc(C(=O)O)n2)c1-c1ccccc1,inhibition,[7],48%
Cc1c(-c2ccccc2)nn(-c2nc(C(=O)O)cs2)c1-c1cccs1,pIC50,[4],6.92
CCc1c(-c2ccccc2)nn(-c2nc(C(=O)O)cs2)c1-c1ccccc1,inhibition,[7],-4%
Cc1c(-c2ccccc2)nn(-c2nc(C(=O)O)cs2)c1-c1cccnc1,inhibition,[7],34%
Cc1sc(-n2nc(-c3ccccc3)c(C)c2-c2ccccc2)nc1C(=O)O,pIC50,[4],6.48
O=C(O)c1csc(-n2nc(-c3ccccc3)c(O)c2-c2ccccc2)n1,pIC50,[4],7.22
O=C(O)c1csc(-n2nc(-c3ccccc3)c(I)c2-c2ccccc2)n1,pIC50,[4],6.89
Nc1c(-c2ccccc2)nn(-c2nc(C(=O)O)cs2)c1-c1ccccc1,Activity,Salmonella typhimurium,Non-toxic
same,solubility,[10],867 µg/mL
same,pKi,[11],8.10
same,CLint scaled,[1],19 mL/min/kg
same,solubility,[2],1010 µg/mL
same,solubility,[3],865 µg/mL
same,Cmax,[12],6.33 µM
same,pIC50,[4],7.70
same,pIC50,[5],7.22
same,pKi,[13],< 5.57
same,Papp,[8],12.2 ×10⁻⁶ cm/s
same,pIC50,Cytochrome P450 1A2,5.15
same,pKi,[14],< 5.30
same,pKi,[9],< 5.06
same,pIC50,Cytochrome P450 2C19,5.21
same,pIC50,Thromboxane A2 receptor,6.70
same,pIC50,Cytochrome P450 2C9,5.25
same,fraction unbound,albumin,0.01
same,AUC(0-inf),[15],17.4 µM·h
same,pIC50,Cytochrome P450 3A4,< 5.00
same,bioavailability,[16],26%
same,CLint scaled,[6],29 mL/min/kg
same,pIC50,Cytochrome P450 2D6,< 5.00

# Source: ChEMBL document CHEMBL3091274, “SAR-based optimization of 2-(1H-pyrazol-1-yl)-thiazole derivatives as highly potent EP1 receptor antagonists” (Bioorg Med Chem Lett, 2013)
